Measurements: ChEMBL document CHEMBL3632617, “Chrysin-benzothiazole conjugates as antioxidant and anticancer agents” (Bioorg Med Chem Lett, 2015)
Converted amounts (≈) assume the structure as drawn.

Tests used:
HeLa [1] = assay: Cytotoxicity against human HeLa cells; type: functional, cell-based
SK-OV-3 = assay: Cytotoxicity against human SKOV3 cells after 48 hrs by SRB assay; type: functional, cell-based; settings: SK-OV-3, 48 h
Outline: (§1)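 Cell lines (HeLa, CaSki, SK-OV-3, MDCK) were obtained from ATCC. The colorimetric end point used the protein-binding dye sulforhodamine B.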

[2] = Antioxidant activity assessed as DPPH radical scavenging activity after 25 mins by UV-Visible spectrophotometric analysis; type: physicochemical
Outline: (§2)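 Radical scavenging by DPPH (Brand–Williams method) and by ABTS radical-cation decolorization via single electron transfer. Ascorbic acid served as the reference. IC50 is the concentration that inhibits 50% of the radicals. Results are the average of triplicate analyses.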

MDCK = assay: Cytotoxicity against MDCK cells after 48 hrs by SRB assay; type: cell-based; settings: Canis lupus familiaris; outline: as §1
[3] = Antioxidant activity assessed as ABTS radical scavenging activity after 10 mins by UV-Visible spectrophotometric analysis; type: physicochemical; outline: as §2
HeLa [4] = assay: Cytotoxicity against human HeLa cells after 48 hrs by SRB assay; type: functional, cell-based; outline: as §1
[5] = Cytotoxicity against human CaSki cells after 48 hrs by SRB assay; type: functional, cell-based; settings: Ca-Ski; outline: as §1

SMILES	IC50 (HeLa [1]) [µg/mL]	IC50 (SK-OV-3) [µg/mL]	IC50 [2] [µg/mL]	CC50 (MDCK) [µg/mL]	IC50 [3] [µg/mL]	IC50 (HeLa [4]) [µg/mL]	IC50 [5] [µg/mL]
O=c1cc(-c2ccccc2)oc2cc(O)cc(O)c12 [CHRYSIN]	10.9 (≈ 43 µM)						
CC(=O)c1ccc2nc(NCCCCOc3cc(O)c4c(=O)cc(-c5ccccc5)oc4c3)sc2c1		34.3 (≈ 68.4 µM)	30.72 (≈ 61.4 µM)	311 (≈ 621 µM)	7.026 (≈ 14 µM)	7.78 (≈ 15.6 µM)	14.5 (≈ 29 µM)
O=c1cc(-c2ccccc2)oc2cc(OCCCCNc3nc4ccc(Cl)cc4s3)cc(O)c12		39.2 (≈ 79.6 µM)	13.16 (≈ 26.7 µM)	338 (≈ 685 µM)	4.156 (≈ 8.43 µM)	5.95 (≈ 12.1 µM)	12.4 (≈ 25.2 µM)
O=c1cc(-c2ccccc2)oc2cc(OCCCCNc3nc4ccccc4s3)cc(O)c12		48.5 (≈ 106 µM)	26.45 (≈ 57.7 µM)	348 (≈ 758 µM)	8.567 (≈ 18.7 µM)	4.75 (≈ 10.4 µM)	14.6 (≈ 31.9 µM)
CC(=O)Nc1ccc2nc(NCCCCOc3cc(O)c4c(=O)cc(-c5ccccc5)oc4c3)sc2c1		51.3 (≈ 99.4 µM)	29.16 (≈ 56.6 µM)	291 (≈ 565 µM)	8.355 (≈ 16.2 µM)	6.91 (≈ 13.4 µM)	11.4 (≈ 22 µM)
O=c1cc(-c2ccccc2)oc2cc(OCCCCNc3nc4ccc([N+](=O)[O-])cc4s3)cc(O)c12		41.4 (≈ 82.3 µM)	30.25 (≈ 60.1 µM)	310 (≈ 615 µM)	8.135 (≈ 16.2 µM)	6.44 (≈ 12.8 µM)	13.2 (≈ 26.3 µM)
N#Cc1ccc2nc(NCCCCOc3cc(O)c4c(=O)cc(-c5ccccc5)oc4c3)sc2c1		43.7 (≈ 90.4 µM)	15.56 (≈ 32.2 µM)	312 (≈ 646 µM)	6.543 (≈ 13.5 µM)	8.53 (≈ 17.6 µM)	18.8 (≈ 39 µM)
O=c1cc(-c2ccccc2)oc2cc(OCCCCNc3nc4ccc(C(F)(F)F)cc4s3)cc(O)c12		37.2 (≈ 70.6 µM)	16.27 (≈ 30.9 µM)	278 (≈ 529 µM)	4.953 (≈ 9.41 µM)	7.84 (≈ 14.9 µM)	11.2 (≈ 21.3 µM)
COc1ccc2nc(NCCCCOc3cc(O)c4c(=O)cc(-c5ccccc5)oc4c3)sc2c1		38.1 (≈ 78.1 µM)	23.87 (≈ 48.9 µM)	285 (≈ 583 µM)	7.356 (≈ 15.1 µM)	6.15 (≈ 12.6 µM)	16.1 (≈ 33 µM)
O=c1cc(-c2ccccc2)oc2cc(OCCCCNc3nc4ccc(F)cc4s3)cc(O)c12		33.7 (≈ 70.8 µM)	14.74 (≈ 30.9 µM)	324 (≈ 680 µM)	5.246 (≈ 11 µM)	5.03 (≈ 10.6 µM)	13.4 (≈ 28 µM)
Cc1ccc2nc(NCCCCOc3cc(O)c4c(=O)cc(-c5ccccc5)oc4c3)sc2c1		48.4 (≈ 102 µM)	28.13 (≈ 59.5 µM)	294 (≈ 621 µM)	8.785 (≈ 18.6 µM)	6.56 (≈ 13.9 µM)	15.5 (≈ 32.9 µM)
O=c1cc(-c2ccccc2)oc2cc(OCCCCNc3nc4ccc(Br)cc4s3)cc(O)c12		35.1 (≈ 65.3 µM)	16.09 (≈ 29.9 µM)	289 (≈ 538 µM)	6.565 (≈ 12.2 µM)	6.56 (≈ 12.2 µM)	12.4 (≈ 23.1 µM)
O=c1cc(-c2ccccc2)oc2cc(OCCCCNNc3nc4ccccc4s3)cc(O)c12		51.7 (≈ 109 µM)	24.34 (≈ 51.4 µM)	316 (≈ 668 µM)	8.734 (≈ 18.4 µM)	4.64 (≈ 9.79 µM)	14.6 (≈ 30.9 µM)
CCCC(=O)c1ccc2nc(NCCCCOc3cc(O)c4c(=O)cc(-c5ccccc5)oc4c3)sc2c1		41.6 (≈ 78.7 µM)	38.98 (≈ 73.7 µM)	278 (≈ 525 µM)	8.535 (≈ 16.1 µM)	7.17 (≈ 13.6 µM)	17.8 (≈ 33.6 µM)
O=c1cc(-c2ccccc2)oc2cc(OCCCCNc3nc4c(F)cc(F)cc4s3)cc(O)c12		36.8 (≈ 74.5 µM)	15.12 (≈ 30.6 µM)	307 (≈ 621 µM)	5.764 (≈ 11.7 µM)	5.56 (≈ 11.2 µM)	10.8 (≈ 21.9 µM)
O=C1O[C@H]([C@@H](O)CO)C(O)=C1O [ASCORBIC ACID]			12.72 (≈ 72.2 µM)		5.0925 (≈ 28.9 µM)		
CCOc1ccc2nc(NCCCCOc3cc(O)c4c(=O)cc(-c5ccccc5)oc4c3)sc2c1		35.3 (≈ 70.3 µM)	24.41 (≈ 48.6 µM)	306 (≈ 610 µM)	8.853 (≈ 17.6 µM)	5.25 (≈ 10.4 µM)	15.1 (≈ 29.9 µM)
CCC(=O)c1ccc2nc(NCCCCOc3cc(O)c4c(=O)cc(-c5ccccc5)oc4c3)sc2c1		35.6 (≈ 69.3 µM)	32.23 (≈ 62.6 µM)	296 (≈ 574 µM)	7.157 (≈ 13.9 µM)	6.26 (≈ 12.2 µM)	17.8 (≈ 34.7 µM)
O=C(O)c1ccc2nc(NCCCCOc3cc(O)c4c(=O)cc(-c5ccccc5)oc4c3)sc2c1		43.3 (≈ 86.3 µM)	21.66 (≈ 43.1 µM)	324 (≈ 645 µM)	6.742 (≈ 13.4 µM)	8.42 (≈ 16.8 µM)	12.1 (≈ 24 µM)
O=c1cc(-c2ccccc2)oc2cc(OCCCCNc3nc4ccc(I)cc4s3)cc(O)c12		56.4 (≈ 96.6 µM)	25.44 (≈ 43.5 µM)	298 (≈ 510 µM)	9.836 (≈ 16.8 µM)	8.12 (≈ 13.9 µM)	13.2 (≈ 22.5 µM)
